The nature of the data set: Toxicity liver stage against HepG2, at 10uM. The class given is cell-based. Also on record: test concentration 10 uM, cell line HepG2-A16-CD81EGFP. The conditions noted are these: human, HepG2-A16-CD81EGFP cells; read-out: INHIBITION
An outline of the steps:
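Uninfected HepG2-A16-CD81EGFP cells, 3 × 10^3 per well, 1536-well, plated on prespotted compound at 10 μM final, parasite-free screening media added to match infected plates; puromycin 10 μM positive, DMSO 0.5% negative; run in parallel with 48 h PbLuc assay at 37 °C, 5% CO2; viability by CellTiter-Glo luminescence, normalized to controls.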
Turning to `c1ccc(Cc2nnc([C@H]3CCN(C4CCCCC4)C3)o2)cc1`, the cytotoxicity at 10 µM was -1.14%.
As for `Cc1cc2c(C)cc(O)cc2c(=O)o1`, the cytotoxicity at 10 µM was 5.73%.
For `CCCn1nnc(NCc2ccccc2OCc2ccc(Cl)cc2)n1`, the cytotoxicity at 10 µM was found to be 2.76%.
Consider `CSCC[C@H](NC(=O)CCn1cc(C(C)=O)c2ccccc21)C(=O)O`, for which the cytotoxicity at 10 µM was -3.91%.
Take `Cc1csc(NC(=O)c2ccc(NC(=O)N3CCOCC3)cc2)n1`: the cytotoxicity at 10 µM was 1.11%.
As for `CN1CCN(C(=O)Cc2ccccn2)Cc2cccnc21`, the cytotoxicity at 10 µM was -7.01%.
In the case of `Cn1cc(CN2CCc3c(COCc4ccncc4)cncc3C2)cn1` it was -2.37%; in that of `COc1ccc(CN2C[C@@H]3CN(C(=O)c4ccsc4)C[C@@H]3C2=O)cc1`, -3.7%.
`O=C(c1ncccn1)N1C[C@@H]2COC[C@]2(c2nnc(C3CC3)o2)C1`: the cytotoxicity at 10 µM is -1.31%.
For the compound `CC(C)[C@H](NC(=O)NC1CCS(=O)(=O)C1)C(=O)Nc1cccnc1` (some centres not stated), the cytotoxicity at 10 µM was 6.85%.
With `CC(C)n1ncc2c1NC(=O)CC21C(=O)Nc2c(Cl)cc(Cl)cc21` (configuration not stated), the cytotoxicity at 10 µM worked out at 3.38%.
Take `CCOc1cccc(C(=O)Nc2ccn(CC)n2)c1`: the cytotoxicity at 10 µM came to 8.19%.
The figure for `CC(=O)c1ccc(NC(=O)C(C)Cn2cc(Br)cn2)cc1` (configuration not stated) is 0.88%.
As for `COc1c(Br)c(C(=O)NC2CCCCC2)nn1C`, the cytotoxicity at 10 µM came to 6.94%.
In the case of `CCc1cc(C(=O)N2CCCC(c3cc(=O)nc4n3CCC4)C2)no1` (configuration not stated) it was -2.6%; in that of `CN(C)CC1(O)CCN(C(=O)Cc2ccc3ccccc3c2)C1` (configuration not stated), -6.77%; in that of `COCCC(=O)N1CCC(c2ccc3c(NC(C)C)n[nH]c3n2)C1` (configuration not stated), 0.691%.
In the case of `Cc1cc(C)nc(C2CCN(C3CCCCC3)C2)n1` (configuration not stated) it was 7.33%.
The figure for `CCn1ncc(C(=O)NCCc2nc(-c3cccnc3)n[nH]2)c1C` is 1.94%; for `O=C(O)[C@@H]1CCN(C(=O)c2cscn2)[C@@H]1c1ccc(F)cc1` it is 4.97%; for `CN(C)C(=O)c1c[nH]nc1C1CCN(S(=O)(=O)c2ccccc2)CC1` it is -0.358%.
On to `O=C(Nc1ccccn1)C1CCN(C(=O)COc2ccccc2F)C1` (configuration not stated), for which the cytotoxicity at 10 µM was -24.6%.
The figure for `CNc1cccc(C2CCCN(C(=O)c3cnccn3)C2)n1` (configuration not stated) is -19.2%; for `CC(C)C1=NOC2(CCN(S(C)(=O)=O)CC2)C1` it is 6.47%; for `CC(C)NC(=O)CCNC(=O)CCc1cc(Br)cs1` it is -3.16%.
The figure for `CCNC(=O)CNC(=O)c1nc(C2CC2)n(-c2ccccc2Cl)n1` is 5.91%; for `O=C(O)c1ccc(-c2cscn2)cc1` it is 7.68%.
The figure for `CC(C)(NCc1cccc(O)c1)c1ccc2c(c1)OCO2` is 5.12%; for `CC(C)S(=O)(=O)CCN1CCN(C(C#N)c2ccccc2)CC1` (configuration not stated) it is 0.401%; for `CCc1ccc(CC)c(NCc2cnc(N3CCOCC3)nc2)c1` it is 0.898%.
As for `Cc1cc(C(=O)N2CCNC(=O)CC2)c(C)n1CC(F)(F)F`, the cytotoxicity at 10 µM was 1.88%.
In the case of `CCSCc1csc(-c2ccc(S(C)(=O)=O)cc2)n1` it was 8.21%; in that of `CCc1[nH]ncc1C(=O)N1CCN(c2nccc(OC)n2)CC1`, 0.296%.
The figure for `Cc1csc(CNC(=O)NC2CCCN(S(C)(=O)=O)C2)n1` (configuration not stated) is -6.3%; for `CN(C)c1ncccc1CNC(=O)c1csc(Br)c1` it is -1.35%; for `Cc1ccccc1C1(CNC(=O)N2CCC(CC(N)=O)CC2)CC1` it is 4.48%.
Take `CCc1ncc(C(=O)N2CCOCC2CC(=O)c2ccccc2)s1` (configuration not stated): the cytotoxicity at 10 µM was determined as 2.58%.
`Cn1c(=O)ccn(CC(=O)NCC2Cc3ccccc3O2)c1=O` (configuration not stated): the cytotoxicity at 10 µM was -0.387%.
The figure for `O=C(Cn1cc(Cl)cn1)Nc1ccc2c(c1)OCO2` is 4.57%.
As to `O=C(Nc1ccc2c(ccn2CCN2CCOCC2)c1)c1ccncc1`, the cytotoxicity at 10 µM is -2.9%.
In the case of `CCN1CCN(CC(O)c2ccc(Br)cc2)CC1` (configuration not stated) it was -6.95%.
In the case of `Cc1cnn(C2CN(CC(=O)NCC3(c4ccccc4)CC3)C2)c1` it was -10.9%.
The figure for `COC(=O)CCNC(=O)c1ccc(NC(=O)N(C)CC(C)(C)C)cc1` is 8.01%; for `Cc1nc(CN2CCN(C(=O)CCC(=O)c3ccccc3)CC2)no1` it is 3.7%; for `O=C1CC2(CCCCC2)C(=O)N1CC(O)COCc1ccccc1F` (configuration not stated) it is 0.611%.
With `CC(C)c1nn(C)c(N(C)C)c1CNCC(O)COc1ccccc1` (configuration not stated), the cytotoxicity at 10 µM was 0.142%.
`C=C(C)CN1CCCC(NS(C)(=O)=O)C1` (configuration not stated): the cytotoxicity at 10 µM turned out to be 4.21%.
The figure for `Cc1cnn(CC2CCCN2C(=O)CCc2c(C)nc(C)[nH]c2=O)c1` (configuration not stated) is -2.79%.
In the case of `O=S(=O)(c1ccc2c(c1)OCCO2)N1CCC(OCc2ccccn2)C1` (configuration not stated) it was -1.18%.
In the case of `Cc1ccc(N2CCCC(NC(=O)Cc3csc(C)n3)C2=O)cc1` (configuration not stated) it was -1.31%; in that of `CCOCC1CCN(C(=O)Nc2ccc3c(c2)CCCN3C)C1` (configuration not stated), 10.1%; in that of `CSc1ccc(NCc2csc(C)n2)cc1F`, -6.54%.
On to `CCC(=O)N1CSCC1C(=O)Nc1ccccc1-c1cccs1` (configuration not stated), for which the cytotoxicity at 10 µM is -3.8%.
On to `NC(=O)C1CCCCN1C(=O)c1ccc(Br)s1` (configuration not stated), for which the cytotoxicity at 10 µM is -6.38%.
As for `Cc1nc2ccc(C(=O)N(CCC#N)CCC#N)cc2nc1C`, the cytotoxicity at 10 µM is -12.8%.
Turning to `CC(C)C1CN(C(=O)c2ccn(C)c(=O)c2)c2ccccc2N1` (configuration not stated), the cytotoxicity at 10 µM is -6.01%.
The figure for `CCOc1ncccc1C(=O)N1CC=C(c2ccc(O)cc2)CC1` is 8.02%; for `CN1CC(C(=O)NC2(c3cccc(F)c3)CCOCC2)CC1=O` (configuration not stated) it is 15.6%.
In the case of `Cc1n[nH]cc1CNC(C(=O)N1CCOCC1)c1ccccc1` (configuration not stated) it was 7.57%.
As for `CC(C)CNC(=O)c1ccc(NC(=O)NC(C)C)cc1Cl`, the cytotoxicity at 10 µM is 5.92%.
As to `O=C1C(n2nnc(-c3ccsc3)n2)CCN1CC(F)(F)F` (configuration not stated), the cytotoxicity at 10 µM was 0.519%.
The figure for `CCN(CC)c1ccc(CNC(=O)C2(C)CCOCC2)cc1F` is -4.08%.
On to `O=C(Cc1ccc2c(c1)CCO2)N1CCCCC1Cn1cccn1` (configuration not stated), for which the cytotoxicity at 10 µM was -12.8%.
In the case of `CCOC(CC)C(=O)NCCC(=O)N1CCN(c2ccccn2)CC1` (configuration not stated) it was -7.4%; in that of `O=C(NCCc1nnc2n1CCC2)NCC1(c2cccc(F)c2)CC1`, -7.94%; in that of `CN(Cc1cncnc1)[C@H]1CN(C(=O)c2ccco2)[C@@H]2CCCO[C@@H]21`, -101%.
With `Cc1cccc(OC2CCN(C(=O)CNC(=O)N(C)C)CC2)c1`, the cytotoxicity at 10 µM is -0.951%.
The figure for `CNc1nc(C)c(C(=O)N2CCCCC2CCc2ccc(O)cc2)s1` (configuration not stated) is 0.126%.
The figure for `Cc1cc(N2CCCC(O)CC2)n2nc(C)c(C)c2n1` (configuration not stated) is 7.46%; for `CCc1nc(N)nc(N2CCCC3(CN(C)C(=O)O3)C2)c1C` (configuration not stated) it is -138%; for `Cc1c(CNCC(C)Oc2cccnc2)c2ccccc2n1CC(N)=O` (configuration not stated) it is -141%.
In the case of `Cc1cc(C)c2c(N(C)CC3CCOC3)ncnc2n1` (configuration not stated) it was -146%; in that of `CN1CCC(N(CCc2ccccc2)C(=O)COCC2CCCO2)CC1` (configuration not stated), -148%; in that of `COc1ccccc1CC(=O)N1CCC(OCc2cccnc2)CC1`, 4.87%.
`COc1ccc(-c2noc(C3CC(C(C)C)=NO3)n2)cc1` (configuration not stated): the cytotoxicity at 10 µM is -6.64%.
Turning to `CC(C)c1ccn(C2(C(=O)O)CCN(c3ccncc3F)CC2)n1`, the cytotoxicity at 10 µM was -0.679%.
For `CC(C)[C@H]1COC(=O)N1Cc1nnc(-c2ccccc2)o1`, the cytotoxicity at 10 µM is 0.537%.
Regarding `O=C(CCc1ccc(=O)[nH]n1)N1CCCC(COc2ccc(F)cc2)C1` (configuration not stated), the cytotoxicity at 10 µM was 1.9%.
As to `CCOCC(O)CN1CCN(C(=O)c2cc(C)ccc2OC)CC1` (configuration not stated), the cytotoxicity at 10 µM is 5.35%.
In the case of `Cc1nn(C)c(Cl)c1C1CCCN1C(=O)CCNc1ncccn1` (configuration not stated) it was -7.42%; in that of `CCS(=O)(=O)N1CCN(C(=O)c2cnc3[nH]nc(C)c3c2)CC1`, -5.68%.
The figure for `CCc1nnc(CN2CCc3cnc(C)nc3C2)o1` is -4.04%; for `CC(NC(=O)c1cccs1)C(=O)Nc1cccnc1N1CCCCC1` (configuration not stated) it is -8.94%.
The figure for `COc1ccccc1C(=O)N1CCC(Nc2ccc(C)nn2)CC1` is -4.05%.
Consider `Cc1cnn(CCNCc2nnc(-c3ccc(F)cc3)o2)c1`, for which the cytotoxicity at 10 µM is -43.9%.
Turning to `CC(NC(=O)Cn1ccc(=O)n(C)c1=O)c1cc(F)ccc1F` (configuration not stated), the cytotoxicity at 10 µM is -4.64%.
In the case of `CC(C)c1noc(C(C)N2CCN(Cc3noc(C(C)(C)C)n3)CC2)n1` (configuration not stated) it was -14.6%; in that of `COc1ccc(C(=O)N(C)Cc2nnc3ccccn23)cc1`, 3.45%.
The figure for `CCc1nc(CN2CCN(C(=O)c3cc(C)no3)CC2)cs1` is -21.8%; for `CC(C(=O)NCc1cccc(N2CC=CC2)c1)n1cccn1` (configuration not stated) it is -5.07%.
Consider `Cc1ccccc1C(=O)N1CCC2(CCCN2CCN(C)C)CC1`, for which the cytotoxicity at 10 µM was 3.56%.
In the case of `Cc1ccc2c(n1)N(CC1CC1)CCN(C(=O)c1ccncc1F)C2` it was -0.182%; in that of `Cc1cc(C(=O)N2CCC3(CC2)CC(c2cccnc2)C(=O)N3C)no1` (configuration not stated), 1.48%; in that of `CNC(=O)CN1CCCC12CCN(C(=O)c1ccccc1F)CC2`, 1.58%.
In the case of `CC1c2ncc(COc3cccnc3)n2CCN1C(=O)Cc1ccco1` (configuration not stated) it was -5.13%.
Consider `COC1COC2(CCN(c3ccc(C#N)cc3)CC2)C1` (configuration not stated), for which the cytotoxicity at 10 µM was -79.6%.
In the case of `O=C(c1ccccn1)N1C[C@H]2CC[C@@H](C1)N(C(=O)CCC1CCCC1)C2` it was 3.07%.

The values above are taken from ChEMBL document CHEMBL4513216, “Probing the Open Global Health Chemical Diversity Library for Multistage-Active Starting Points for Next-Generation Antimalarials” (ACS Infect Dis, 2020).
